What all share (type): functional
One assay deals with HL-60. As to the kind of experiment: Percent differentiation of human promyelocytic leukemia (HL60) cells at 10e -6M concentration in culture medium. In short, it runs like this: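 HL60 cells in RPMI-1640 with 10% FBS, 2 mM L-glutamine and gentamycin were exposed for 4 days to compound at 10⁻⁶ M final, diluted from a DMSO stock, at 1×10^5 cells/mL. Differentiation was scored by NBT reduction: 30 min at 37 °C with 0.2% NBT plus 200 ng/mL PMA. At least 200 cells were counted by light microscopy, blue cells scored as differentiated.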

In assay [1] the test system is P19. The experiment in a line: Percent aggregation of mouse embryonal carcinoma (P19) cells 10e-6 M concentration in culture medium. In short, it runs like this: (§1)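 P19 mouse embryonal carcinoma cells grown in α-MEM with 7.5% calf serum, 2.5% fetal calf serum and gentamycin at 37 °C, 5% CO2. Cells trypsinized, replated at 2×10^5 cells/mL, dosed from DMSO stock at 10⁻⁶ M final, redosed with fresh medium after 2 days, diluted 3 days later and counted 2 days after that. Read-out is percent of aggregates with neural outgrowth. Run in triplicate.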

Assay [2] deals with P19. The experiment in a line: percent aggregation of mouse embryonal carcinoma (P19) cells 10e -6M concentration in culture medium. In short, it runs like this: as §1

The structures appear in SMILES notation.

In turn, `CC1(C)CCC(C)(C)c2nc(C(=O)Nc3cccc(C(=O)O)c3)cnc21` yielded a Differentiation in the assay on HL-60 of 2%. Further, the Aggregates in the assay with P19 [1] is reported as 1%.

The compound `CC1(C)CC(C)(C)c2nc(C(=O)Nc3ccc(C(=O)O)c(Cl)c3)cnc21` yielded a Differentiation in the assay with HL-60 of 67%. The Aggregates with P19 [1] is 60%.

Turning to `CC1(C)CC(C)(C)c2nc(C(=O)Nc3cccc(C(=O)O)c3)cnc21`, the Differentiation in the assay with HL-60 amounted to 0%. For the same compound, the Aggregates with P19 [1] amounted to 0%.

Take `COc1cc(C(=O)O)ccc1NC(=O)c1cnc2c(n1)C(C)(C)CC2(C)C`: the Differentiation with HL-60 turned out to be 6%. For the same compound, the Aggregates with P19 [1] came to 0%.

Consider `CC1(C)CC(C)(C)c2nc(C(=O)Nc3ccc(C(=O)O)cc3)cnc21`, for which, in the assay with HL-60, the Differentiation was 46%. Moreover, in the assay with P19 [1], the Aggregates is reported as 67%.

For the compound `COc1cc(C(=O)O)ccc1NC(=O)/C=C(C)/C=C/C1=C(C)CCCC1(C)C`, the Differentiation with HL-60 amounted to 9%. The compound further came in with an Aggregates with P19 [1] of 2%.

With `COC(=O)c1ccc(NC(=O)c2cnc3c(n2)C(C)(C)CC3(C)C)cc1Cl`, the Differentiation with HL-60 amounted to 69%. The Aggregates with P19 [1] turned out to be 50%.

Compound `CC1=C(/C=C/C(C)=C/C(=O)N(C)c2ccc(C(=O)O)cc2)C(C)(C)CCC1` gave a Differentiation in the assay with HL-60 of 4%. For the same compound, the Aggregates with P19 [1] is listed as 1%.

The compound `CC1=C(/C=C/C(C)=C/C(=O)Nc2ccc(C(=O)O)cc2)C(C)(C)CCC1` returned a Differentiation with HL-60 of 79%. In the assay on P19 [1], this compound had an Aggregates of 68%.

In the assay with HL-60, `COC(=O)c1ccc(N(C)C(=O)c2cnc3c(n2)C(C)(C)CC3(C)C)cc1` returned a Differentiation of 7%. Further, the Aggregates in the assay on P19 [1] came to 0%.

`CN(C(=O)c1cnc2c(n1)C(C)(C)CCC2(C)C)c1ccc(C(=O)O)cc1` displayed a Differentiation with HL-60 of 15%. The Aggregates in the assay on P19 [1] was 0%.

With `COC(=O)c1ccc(Cl)c(NC(=O)c2cnc3c(n2)C(C)(C)CCC3(C)C)c1`, in the assay with HL-60, the Differentiation worked out at 7%. The compound further yielded an Aggregates in the assay with P19 [1] of 0%.

Turning to `COC(=O)c1ccc(NC(=O)c2cnc3c(n2)C(C)(C)CCC3(C)C)cc1Cl`, the Differentiation in the assay with HL-60 stood at 47%. The Aggregates in the assay with P19 [1] was found to be 74%.

In the assay on HL-60, `COC(=O)c1cccc(NC(=O)c2cnc3c(n2)C(C)(C)CC3(C)C)c1` gave a Differentiation of 0%. The same compound had an Aggregates in the assay with P19 [1] of 2%.

In the case of `COC(=O)c1ccc(Cl)c(NC(=O)c2cnc3c(n2)C(C)(C)CC3(C)C)c1`, the Differentiation with HL-60 was 4%. The Aggregates with P19 [1] turned out to be 0%.

As for `COC(=O)c1cc(NC(=O)c2cnc3c(n2)C(C)(C)CC3(C)C)cc(C(=O)OC)c1`, the Differentiation with HL-60 was determined as 4%. This compound had an Aggregates in the assay on P19 [1] of 1%.

Take `COC(=O)c1ccc(OC)c(NC(=O)c2cnc3c(n2)C(C)(C)CCC3(C)C)c1`: the Differentiation in the assay on HL-60 worked out at 0%. The Aggregates with P19 [1] is 0%.

`COC(=O)c1cccc(NC(=O)c2cnc3c(n2)C(C)(C)CCC3(C)C)c1`: the Differentiation with HL-60 is reported as 6%. In the assay on P19 [1], this compound showed an Aggregates of 0%.

Take `CC1(C)CCC(C)(C)c2nc(C(=O)Oc3ccc(C(=O)O)cc3)cnc21`: the Aggregation in the assay on P19 [2] is on record as 0%. Further, the Differentiation in the assay with HL-60 worked out at 47%.

On to `COc1ccc(C(=O)O)cc1NC(=O)c1cnc2c(n1)C(C)(C)CC2(C)C`, for which the Differentiation in the assay on HL-60 is listed as 3%. The Aggregates with P19 [1] is given as 0%.

Compound `COC(=O)c1ccc(NC(=O)c2cnc3c(n2)C(C)(C)CCC3(C)C)cc1` yielded a Differentiation in the assay on HL-60 of 76%. The Aggregates with P19 [1] was 75%.

With `COC(=O)c1ccc(NC(=O)c2cnc3c(n2)C(C)(C)CC3(C)C)cc1`, the Differentiation in the assay on HL-60 stood at 43%. Further, the Aggregates in the assay with P19 [1] is listed as 52%.

`CC1(C)CC(C)(C)c2nc(C(=O)Nc3cc(C(=O)O)cc(C(=O)O)c3)cnc21` had a Differentiation in the assay with HL-60 of 2%. The compound also came in with an Aggregates with P19 [1] of 2%.

As for `COc1cc(C(=O)O)ccc1NC(=O)c1cnc2c(n1)C(C)(C)CCC2(C)C`, the Differentiation in the assay with HL-60 amounted to 30%. The compound also displayed an Aggregates in the assay with P19 [1] of 0%.

`COC(=O)c1cc(NC(=O)c2cnc3c(n2)C(C)(C)CCC3(C)C)cc(C(=O)OC)c1` registered a Differentiation with HL-60 of 2%. For the same compound, the Aggregates in the assay on P19 [1] is 0%.

In the assay with HL-60, `COC(=O)c1ccc(NC(=O)c2cnc3c(n2)C(C)(C)CC3(C)C)c(OC)c1` registered a Differentiation of 13%. Besides, in the assay on P19 [1], the Aggregates stood at 0%.

In the case of `COC(=O)c1ccc(OC)c(NC(=O)c2cnc3c(n2)C(C)(C)CC3(C)C)c1`, the Differentiation in the assay with HL-60 is reported as 1%. For the same compound, in the assay with P19 [1], the Aggregates was determined as 0%.

In the assay with HL-60, `CC1(C)CCC(C)(C)c2nc(C(=O)Nc3ccc(C(=O)O)cc3)cnc21` came in with a Differentiation of 73%. The compound further had an Aggregates in the assay on P19 [1] of 70%.

`CC1(C)CC(C)(C)c2nc(C(=O)Nc3cc(C(=O)O)ccc3Cl)cnc21` registered a Differentiation in the assay with HL-60 of 20%. The Aggregates in the assay with P19 [1] was 2%.

Compound `CC1=C(/C=C/C(C)=C/C=C/C(C)=C/C(=O)O)C(C)(C)CCC1` [TRETINOIN] returned an Aggregation in the assay with P19 [2] of 86%. Besides, the Differentiation in the assay with HL-60 was found to be 91%.
